Measurements taken from ChEMBL document CHEMBL4346673, “Synthesis and biological evaluation of pyridazinone derivatives as selective COX-2 inhibitors and potential anti-inflammatory agents” (Eur J Med Chem, 2019).

How the values were obtained:
[1] = target: Prostaglandin G/H synthase 1 (Homo sapiens, UniProt P23219); test: Inhibition of human COX1 assessed as reduction in PGF2alpha production using arachidonic acid as substrate preincubated with enzyme for 10 mins followed by substrate addition by ELISA; type: single protein
Chain of Prostaglandin G/H synthase 1 (P23219 whole entry): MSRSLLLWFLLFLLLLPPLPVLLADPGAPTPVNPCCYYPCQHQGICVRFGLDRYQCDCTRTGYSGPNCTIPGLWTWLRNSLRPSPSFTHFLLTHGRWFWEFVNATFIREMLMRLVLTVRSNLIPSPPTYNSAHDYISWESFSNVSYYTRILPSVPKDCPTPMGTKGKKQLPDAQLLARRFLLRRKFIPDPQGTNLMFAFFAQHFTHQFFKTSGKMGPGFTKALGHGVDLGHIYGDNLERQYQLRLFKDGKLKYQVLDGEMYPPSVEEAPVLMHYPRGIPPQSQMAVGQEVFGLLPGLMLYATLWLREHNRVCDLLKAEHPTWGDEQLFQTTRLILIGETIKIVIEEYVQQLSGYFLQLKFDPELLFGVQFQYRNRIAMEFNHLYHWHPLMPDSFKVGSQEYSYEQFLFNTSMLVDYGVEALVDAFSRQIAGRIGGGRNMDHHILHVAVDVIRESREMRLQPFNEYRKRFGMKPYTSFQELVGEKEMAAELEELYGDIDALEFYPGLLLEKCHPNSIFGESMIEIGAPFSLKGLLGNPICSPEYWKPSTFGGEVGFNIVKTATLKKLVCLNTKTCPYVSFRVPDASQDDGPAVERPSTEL

[2] = system: Rattus norvegicus; test: Antiinflammatory activity against carrageenan-induced albino Sprague-Dawley rat paw edema model assessed as paw diameter at 10 mg/kg, po pretreated for 1 hr followed by carrageenan challenge and measured immediately after carrageenan injection (reference value: 3.46 +/- 0.08 mm); type: functional
[3] = system: Rattus norvegicus; test: Antiinflammatory activity against carrageenan-induced albino Sprague-Dawley rat paw edema model assessed as paw diameter at 10 mg/kg, po pretreated for 1 hr followed by carrageenan challenge and measured at 1 hr post-carrageenan injection (reference value: 4.51 +/- 0.09 mm); type: functional
[4] = system: Rattus norvegicus; test: Antiinflammatory activity against carrageenan induced albino Sprague-Dawley rat paw edema model assessed as paw edema at 10 mg/kg, po pretreated for 1 hr followed by carrageenan challenge and measured at 1 hr post-carrageenan injection (reference value: 30.3%); type: functional
[5] = system: Rattus norvegicus; test: Antiinflammatory activity against carrageenan induced albino Sprague-Dawley rat paw edema model assessed as paw diameter at 10 mg/kg, po pretreated for 1 hr followed by carrageenan challenge and measured at 2 hrs post-carrageenan injection (reference value: 4.72 +/- 0.08 mm); type: functional
[6] = system: Rattus norvegicus; test: Antiinflammatory activity against carrageenan-induced albino Sprague-Dawley rat paw edema model assessed as paw edema at 10 mg/kg, po pretreated for 1 hr followed by carrageenan challenge and measured at 2 hrs post-carrageenan injection (reference value: 36.4%); type: functional
[7] = system: Rattus norvegicus; test: Antiinflammatory activity against carrageenan induced albino Sprague-Dawley rat paw edema model assessed as paw diameter at 10 mg/kg, po pretreated for 1 hr followed by carrageenan challenge and measured at 3 hrs post-carrageenan injection (reference value: 4.79 +/- 0.1 mm); type: functional
[8] = system: Rattus norvegicus; test: Antiinflammatory activity against carrageenan induced albino Sprague-Dawley rat paw edema model assessed as paw edema at 10 mg/kg, po pretreated for 1 hr followed by carrageenan challenge and measured at 3 hrs post-carrageenan injection (reference value: 38.4%); type: functional
[9] = system: Rattus norvegicus; test: Antiinflammatory activity against carrageenan induced albino Sprague-Dawley rat paw edema model assessed as paw diameter at 10 mg/kg, po pretreated for 1 hr followed by carrageenan challenge and measured at 4 hrs post-carrageenan injection (reference value: 4.88 +/- 0.1 mm); type: functional
[10] = system: Rattus norvegicus; test: Antiinflammatory activity against carrageenan induced albino Sprague-Dawley rat paw edema model assessed as paw edema at 10 mg/kg, po pretreated for 1 hr followed by carrageenan challenge and measured at 4 hrs post-carrageenan injection (reference value: 41%); type: functional
[11] = Ulcerogenicity in albino rat assessed as gastric lesions at 10 mg/kg, po administered as single dose after 18 hrs of starvation challenge and measured after 4 hrs; type: toxicity, organism-based; conditions: in vivo
Outline: (§1)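 Adult male albino rats fasted 18 h, then dosed orally at 10 mg/kg (saline control, reference drugs); six rats per group. Killed 4 h after treatment. Stomachs removed and examined macroscopically for hyperemia, single or multiple lesions, erosion, ulcer or perforation. Number of ulcers and occurrence of hyperemia recorded.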

[12] = Ulcerogenicity in albino rat assessed as mild hyperemia without ulceration at 10 mg/kg, po administered as single dose after 18 hrs of starvation challenge and measured after 4 hrs; type: toxicity, organism-based; conditions: in vivo; outline: as §1
[13] = Ulcerogenicity in albino rat assessed as severity of gastric lesions at 10 mg/kg, po administered as single dose after 18 hrs of starvation challenge and measured after 4 hrs; type: toxicity, organism-based; conditions: in vivo; outline: as §1

| Structure (SMILES) | IC50 [1] [nM] | Activity [2] [mm] | Activity [3] [mm] | Activity [4] [%] | Activity [5] [mm] | Activity [6] [%] | Activity [7] [mm] | Activity [8] [%] | Activity [9] [mm] | Activity [10] [%] | UI [11] | Activity [12] | UI [13] |
| --- | --- | --- | --- | --- | --- | --- | --- | --- | --- | --- | --- | --- | --- |
| Cc1cccc(/C=C/C2=NNC(=O)CC2)c1 | 450 | 3.51 | 3.99 | 13.6 | 3.92 | 11.6 | 3.84 | 10.2 | 3.8 | 8.2 | 0.2 | Toxic | 0.4 |
| COc1ccccc1/C=C/c1ccc(=O)[nH]n1 | 530 |  |  |  |  |  |  |  |  |  |  |  |  |
| COc1ccccc1/C=C/c1ccc(=O)n(-c2ccccc2)n1 | 460 |  |  |  |  |  |  |  |  |  |  |  |  |
| COc1ccccc1/C=C/C1=NNC(=O)CC1 | 270 |  |  |  |  |  |  |  |  |  |  |  |  |
| O=C1CCC(/C=C/c2cccnc2)=NN1 | 750 | 3.53 | 3.92 | 11 | 3.86 | 9.3 | 3.81 | 7.9 | 3.78 | 7 | 0 |  | 0 |
| Cc1cccc(/C=C/C2=NN(c3ccc(F)cc3)C(=O)CC2)c1 | 210 |  |  |  |  |  |  |  |  |  |  |  |  |
| Cc1cccc(/C=C/c2ccc(=O)n(-c3ccc(F)cc3)n2)c1 | 240 |  |  |  |  |  |  |  |  |  |  |  |  |
| Cc1ccc(-c2cc(C(F)(F)F)nn2-c2ccc(S(N)(=O)=O)cc2)cc1 [CELECOXIB] |  | 3.48 | 3.93 | 12.9 | 3.88 | 11.4 | 3.83 | 10 | 3.78 | 8.6 | 2.7 |  | 6.2 |
| COc1ccc2c(c1)c(CC(=O)O)c(C)n2C(=O)c1ccc(Cl)cc1 [INDOMETHACIN] |  | 3.49 | 3.92 | 12.3 | 3.85 | 10.3 | 3.81 | 9.4 | 3.73 | 8 | 8.3 |  | 12.4 |

More lines, in order of falling IC50 [1], values ahead:

| IC50 [1] [nM] | Structure (SMILES) | Activity [2] [mm] | Activity [3] [mm] | Activity [4] [%] | Activity [5] [mm] | Activity [6] [%] | Activity [7] [mm] | Activity [8] [%] | Activity [9] [mm] | Activity [10] [%] | UI [11] | Activity [12] | UI [13] |
| --- | --- | --- | --- | --- | --- | --- | --- | --- | --- | --- | --- | --- | --- |
| 700 | COc1ccccc1/C=C/c1ccc(=O)n(-c2ccc(F)cc2)n1 | 3.59 | 3.97 | 10.5 | 3.93 | 9.4 | 3.88 | 8 | 3.85 | 7.2 | 0 |  | 0 |
| 540 | COc1ccccc1/C=C/C1=NN(c2ccc(F)cc2)C(=O)CC1 |  |  |  |  |  |  |  |  |  |  |  |  |
| 390 | COc1ccccc1/C=C/C1=NN(c2ccccc2)C(=O)CC1 |  |  |  |  |  |  |  |  |  |  |  |  |
| 370 | Cc1cccc(/C=C/c2ccc(=O)[nH]n2)c1 | 3.55 | 3.96 | 11.5 | 3.86 | 8.7 | 3.84 | 8.1 | 3.82 | 7.6 | 0 |  | 0 |
